Experimental data: ChEMBL document CHEMBL1141056, “Aqua mediated synthesis of substituted 2-amino-4H-chromenes and in vitro study as antibacterial agents” (Bioorg Med Chem Lett, 2005)

Experiments:
Format in all cases: functional, organism-based
Escherichia coli [1] = experiment: Antibacterial activity against Escherichia coli (ATCC 25922) at concentration 0.5 uM/ml in dimethylformamide, + = resistant
Procedure, shortened: (§1)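 Broth microdilution MIC per NCCLS standard protocol. Compounds dissolved in DMF and doubling-diluted in Mueller Hinton broth across 0.5–128 µg/ml; ampicillin run alongside. Inoculum adjusted to McFarland 0.5 and diluted to approx. 5×10^5 cfu/ml final per well. Plates held overnight at 37 °C. Growth scored per concentration: + resistant, − susceptible. Each plate carried broth+inoculum and broth-only control wells.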

Escherichia coli [2] = experiment: Antibacterial activity against Escherichia coli (ATCC 25922) at concentration 1.0 uM/ml in dimethylformamide, + = resistant; procedure, shortened: as §1
Escherichia coli [3] = experiment: Antibacterial activity against Escherichia coli (ATCC 25922) at concentration 2.0 uM/ml in dimethylformamide, + = resistant; procedure, shortened: as §1
Escherichia coli [4] = experiment: Antibacterial activity against Escherichia coli (ATCC 25922) at concentration 4.0 uM/ml in dimethylformamide, + = resistant; procedure, shortened: as §1
Escherichia coli [5] = experiment: Antibacterial activity against Escherichia coli (ATCC 25922) at concentration 8.0 uM/ml in dimethylformamide, + = resistant; procedure, shortened: as §1
Escherichia coli [6] = experiment: Antibacterial activity against Escherichia coli (ATCC 25922) at concentration 16.0 uM/ml in dimethylformamide, + = resistant; procedure, shortened: as §1
Escherichia coli [7] = experiment: Antibacterial activity against Escherichia coli (ATCC 25922) at concentration 32.0 uM/ml in dimethylformamide, + = resistant; procedure, shortened: as §1
Escherichia coli [8] = experiment: Antibacterial activity against Escherichia coli (ATCC 25922) at concentration 64.0 uM/ml in dimethylformamide, + = resistant; procedure, shortened: as §1
Staphylococcus aureus [9] = experiment: Antibacterial activity against Staphylococcus aureus (ATCC 25923) at concentration 0.5 uM/ml in dimethylformamide, + = resistant; procedure, shortened: as §1
Staphylococcus aureus [10] = experiment: Antibacterial activity against Staphylococcus aureus (ATCC 25923) at concentration 1.0 uM/ml in dimethylformamide, + = resistant; procedure, shortened: as §1
Staphylococcus aureus [11] = experiment: Antibacterial activity against Staphylococcus aureus (ATCC 25923) at concentration 2.0 uM/ml in dimethylformamide, + = resistant; procedure, shortened: as §1
Staphylococcus aureus [12] = experiment: Antibacterial activity against Staphylococcus aureus (ATCC 25923) at concentration 4.0 uM/ml in dimethylformamide, + = resistant; procedure, shortened: as §1
Staphylococcus aureus [13] = experiment: Antibacterial activity against Staphylococcus aureus (ATCC 25923) at concentration 8.0 uM/ml in dimethylformamide, + = resistant; procedure, shortened: as §1
Pseudomonas aeruginosa [14] = experiment: Antibacterial activity against Pseudomonas aeruginosa (ATCC 27853) at concentration 0.5 uM/ml in dimethylformamide, + = resistant; procedure, shortened: as §1
Pseudomonas aeruginosa [15] = experiment: Antibacterial activity against Pseudomonas aeruginosa (ATCC 27853) at concentration 1.0 uM/ml in dimethylformamide, + = resistant; procedure, shortened: as §1
Pseudomonas aeruginosa [16] = experiment: Antibacterial activity against Pseudomonas aeruginosa (ATCC 27853) at concentration 2.0 uM/ml in dimethylformamide, + = resistant; procedure, shortened: as §1
Pseudomonas aeruginosa [17] = experiment: Antibacterial activity against Pseudomonas aeruginosa (ATCC 27853) at concentration 4.0 uM/ml in dimethylformamide, + = resistant; procedure, shortened: as §1
Pseudomonas aeruginosa [18] = experiment: Antibacterial activity against Pseudomonas aeruginosa (ATCC 27853) at concentration 8.0 uM/ml in dimethylformamide, + = resistant; procedure, shortened: as §1
Staphylococcus aureus [19] = experiment: Antibacterial activity against Staphylococcus aureus (ATCC 25923) at concentration 16.0 uM/ml in dimethylformamide, + = resistant; procedure, shortened: as §1
Staphylococcus aureus [20] = experiment: Antibacterial activity against Staphylococcus aureus (ATCC 25923) at concentration 32.0 uM/ml in dimethylformamide, + = resistant; procedure, shortened: as §1
Staphylococcus aureus [21] = experiment: Antibacterial activity against Staphylococcus aureus (ATCC 25923) at concentration 64.0 uM/ml in dimethylformamide, + = resistant; procedure, shortened: as §1
Pseudomonas aeruginosa [22] = experiment: Antibacterial activity against Pseudomonas aeruginosa (ATCC 27853) at concentration 16.0 uM/ml in dimethylformamide, + = resistant; procedure, shortened: as §1
Pseudomonas aeruginosa [23] = experiment: Antibacterial activity against Pseudomonas aeruginosa (ATCC 27853) at concentration 32.0 uM/ml in dimethylformamide, + = resistant; procedure, shortened: as §1
Pseudomonas aeruginosa [24] = experiment: Antibacterial activity against Pseudomonas aeruginosa (ATCC 27853) at concentration 64.0 uM/ml in dimethylformamide, + = resistant; procedure, shortened: as §1
Staphylococcus aureus [25] = experiment: Antibacterial activity against Staphylococcus aureus (ATCC 25923)i at concentration 32.0 uM/ml in dimethylformamide, + = resistant; procedure, shortened: as §1

Measured: MIC

N#CC1=C(N)Oc2cc(O)ccc2C1c1ccccc1 (centres undefined)
not listed: Staphylococcus aureus [25]
Resistant: all other assays above

N#CC1=C(N)Oc2ccc3ccccc3c2C1n1ccc2ccccc21 (centres undefined)
not listed: Pseudomonas aeruginosa [24] | Staphylococcus aureus [25]
Resistant: all other assays above

N#CC1=C(N)Oc2ccc3ccccc3c2C1c1ccccc1 (centres undefined)
not listed: Pseudomonas aeruginosa [24] | Staphylococcus aureus [25]
Resistant: all other assays above

N#CC1=C(N)Oc2cc(O)ccc2C1c1cc2ccccc2nc1Cl (centres undefined)
not listed: Escherichia coli [8] | Pseudomonas aeruginosa [24] | Staphylococcus aureus [25]
Resistant: all other assays above

N#CC1=C(N)Oc2cc(O)ccc2C1c1ccc2c(c1)OCO2 (centres undefined)
not listed: Pseudomonas aeruginosa [24] | Staphylococcus aureus [25]
Resistant: all other assays above

N#CC1=C(N)Oc2ccc3ccccc3c2C1c1ccc2c(c1)OCO2 (centres undefined)
not listed: Pseudomonas aeruginosa [24] | Staphylococcus aureus [25]
Resistant: all other assays above

CC1(C)S[C@@H]2[C@H](NC(=O)[C@H](N)c3ccccc3)C(=O)N2[C@H]1C(=O)O
Resistant: Escherichia coli [1] | Escherichia coli [2] | Escherichia coli [3] | Staphylococcus aureus [9] | Staphylococcus aureus [10] | Staphylococcus aureus [11] | Staphylococcus aureus [12] | Pseudomonas aeruginosa [14] | Pseudomonas aeruginosa [15] | Pseudomonas aeruginosa [16] | Pseudomonas aeruginosa [17]

N#CC1=C(N)Oc2cc(O)ccc2C1n1ccc2ccccc21 (centres undefined)
not listed: Pseudomonas aeruginosa [24] | Staphylococcus aureus [25]
Resistant: all other assays above

N#CC1=C(N)Oc2ccc3ccccc3c2C1c1cc2ccccc2nc1Cl (centres undefined)
not listed: Staphylococcus aureus [20] | Staphylococcus aureus [21] | Pseudomonas aeruginosa [24]
Resistant: all other assays above
